Test results published in ChEMBL document CHEMBL1133007, “Synthesis and in vitro evaluation of novel morpholinyl- and methylpiperazinylacyloxyalkyl prodrugs of 2-(6-methoxy-2-naphthyl)propionic acid (Naproxen) for topical drug delivery” (J Med Chem, 2000).
≈ marks a conversion by molar mass, not a printed value.

Columns and labels:
[1] = Evaluated for 50% hydrolysis rate in 80% human serum at a pH of 7.4; assay type: ADME; settings: pH 7.4
Summary of the method: (§1)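 Human serum diluted to 80% with 0.16 M phosphate buffer pH 7.4, 37 °C. Prodrug dissolved in buffer, then preheated serum added. Aliquots were quenched in ethanol and centrifuged, and the supernatant was analysed by HPLC for remaining prodrug and released naproxen. Pseudo-first-order t1/2 came from the slope of log remaining prodrug vs time. f50% is the time at which 50% of total naproxen formed. Mean of n = 2.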

[2] = Evaluated for the time by which 50% of total naproxen is formed in 80% human serum at a pH of 7.4; assay type: ADME; settings: pH 7.4; summary of the method: as §1
Homo sapiens [3] = organism: Homo sapiens; experiment: Evaluated for the Steady-state fluxes (Jss) for delivery of total Naproxen species through excised human skin in Vitro in Isotonic phosphate buffer (0.05 M) at pH 7.4; assay type: ADME
Summary of the method: (§2)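 Excised postmortem human skin, epidermis heat-separated (60 °C water, 2 min), dried, frozen, then rehydrated and mounted in Franz-type diffusion cells (area 0.71 cm2). Donor was a saturated suspension in 0.05 M phosphate buffer at the stated pH. Receptor was isotonic 0.05 M phosphate pH 7.4, stirred at 37 °C and sampled at intervals. Total naproxen, intermediate and prodrug were measured by HPLC. Jss is the steady-state slope per area; mean ± SE, n = 3-12.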

[4] = Evaluated for the solubility in aqueous solution at pH 5.0; assay type: ADME
Summary of the method: (§3)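 Excess compound was stirred in 0.16 M phosphate buffer at room temperature, 60 min at pH 5.0 or 30 min at pH 7.4, with pH held constant. The mixture was filtered (0.45 µm) and the filtrate quantified by reversed-phase HPLC.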

Homo sapiens [5] = organism: Homo sapiens; experiment: Evaluated for the Steady-state fluxes (Jss) for delivery of total Naproxen species through excised human skin in vitro in Isotonic phosphate buffer (0.05 M) at pH 5.0; assay type: ADME; summary of the method: as §2
[6] = Evaluated for 50% hydrolysis rate in phosphate buffer at 5.0 at 37 degrees C; assay type: ADME; settings: pH 5
Summary of the method: (§4)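 Chemical stability in phosphate buffer (0.16 M, ionic strength 0.5) at pH 7.4 or 5.0, in a 37 °C thermostatted water bath. Samples were taken at intervals and analysed by HPLC for remaining prodrug. Pseudo-first-order t1/2 was calculated from the slope of the linear part of log remaining prodrug vs time.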

[7] = Evaluated for 50% hydrolysis rate in phosphate buffer at pH 7.4 at 37 degrees C; assay type: ADME; summary of the method: as §4
[8] = Evaluated for the apparent partition coefficient between 1-octanol and phosphate buffer at pH 7.4; assay type: physicochemical; settings: 1-octanol/phosphate buffer
Summary of the method: (§5)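 Shake-flask log Papp at room temperature. Compound in phosphate buffer (pH 5.0 or 7.4) was shaken with buffer-saturated 1-octanol for 30 min (pH 5.0) or 15 min (pH 7.4), and phases were separated by centrifugation. Buffer-phase concentration was measured by HPLC before and after partitioning.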

[9] = Evaluated for the solubility in aqueous solution at pH 7.4; assay type: ADME; summary of the method: as §3
[10] = Evaluated for the apparent partition coefficient between 1-octanol and phosphate buffer at pH 5.0.; assay type: physicochemical; settings: 1-octanol/phosphate buffer; summary of the method: as §5
Homo sapiens [11] = organism: Homo sapiens; experiment: Evaluated for the Steady-state fluxes (Jss) for delivery of total Naproxen species through excised human skin in Vitro in Isotonic phosphate buffer (0.05 M) at pH 5.0; assay type: ADME; summary of the method: as §2
Homo sapiens [12] = organism: Homo sapiens; experiment: Evaluated for the Steady-state fluxes (Jss) for delivery of total Naproxen species through excised human skin in vitro in isotonic phosphate buffer (0.05 M) at pH 5.0; assay type: ADME; summary of the method: as §2
Homo sapiens [13] = organism: Homo sapiens; experiment: Evaluated for the Steady-state fluxes (Jss) for delivery of total Naproxen species through excised human skin in vitro in isotonic phosphate buffer (0.05 M) at pH 7.4; assay type: ADME; summary of the method: as §2
[14] = Evaluated for the hydrolysis rate in phosphate buffer at pH 7.4 at 37 degrees Centigrade; assay type: ADME; summary of the method: as §4
[15] = Evaluated for the hydrolysis rate in 80% human serum (mean; n=2) at a pH of 7.4; assay type: ADME; settings: pH 7.4; summary of the method: as §1
[16] = Evaluated for the hydrolysis rate in phosphate buffer at 5.0 at 37 degrees Centigrade.; assay type: ADME; settings: pH 5; summary of the method: as §4

Row | half-life [1] | 50% naproxen formed [2] | Jss (Homo sapiens [3]) | solubility [4] | Jss (Homo sapiens [5]) | half-life [6] | half-life [7] | logD [8] | solubility [9] | logD [10] | Jss (Homo sapiens [11]) | Jss (Homo sapiens [12]) | Jss (Homo sapiens [13]) | half-life [14] | half-life [15] | half-life [16] | Structure (SMILES)
1 | 0.217 h | 11 min | – | – | – | – | – | – | – | – | – | – | – | – | – | – | COc1ccc2cc(C(C)C(=O)OCCCCOC(=O)CN3CCOCC3)ccc2c1 (configuration not stated)
2 | 0.0167 h | 3 min | 13.2 nM hr-1 cm**-2 | 61 mM (≈ 28700 µg/mL) | 1.2 nM hr-1 cm**-2 | 893 h | 48 h | 2.69 | 50 mM (≈ 23500 µg/mL) | 1.41 | – | – | – | – | – | – | COc1ccc2cc(C(C)C(=O)OCCCCOC(=O)CCCN3CCN(C)CC3)ccc2c1 (configuration not stated)
3 | 0.05 h | 7 min | 7.2 nM hr-1 cm**-2 | 16.2 mM (≈ 7170 µg/mL) | – | 1920 h | 182 h | 1.3 | 8.8 mM (≈ 3890 µg/mL) | 0.94 | 0.2 nM hr-1 cm**-2 | – | – | – | – | – | COc1ccc2cc(C(C)C(=O)OCCCCOC(=O)CN3CCN(C)CC3)ccc2c1 (configuration not stated)
4 | 0.433 h | 22 min | 24.6 nM hr-1 cm**-2 | 5.3 mM (≈ 2200 µg/mL) | – | 1600 h | 57.6 h | 1.16 | 4.1 mM (≈ 1700 µg/mL) | 0.43 | 2.2 nM hr-1 cm**-2 | – | – | – | – | – | COc1ccc2cc(C(C)C(=O)OCCOC(=O)CN3CCN(C)CC3)ccc2c1 (configuration not stated)
5 | 0.333 h | 25 min | – | 0.05 mM (≈ 20.1 µg/mL) | – | 161 h | 33.6 h | 2.14 | 0.07 mM (≈ 28.1 µg/mL) | 2.62 | – | 0.6 nM hr-1 cm**-2 | 0.7 nM hr-1 cm**-2 | – | – | – | COc1ccc2cc(C(C)C(=O)OCCOC(=O)CN3CCOCC3)ccc2c1 (configuration not stated)
6 | – | 5 min | – | 142 mM (≈ 64700 µg/mL) | – | – | – | 3.04 | 432 mM (≈ 197000 µg/mL) | 1.2 | – | 0.6 nM hr-1 cm**-2 | 7.7 nM hr-1 cm**-2 | 16.8 h | 4 min | 432 h | COc1ccc2cc(C(C)C(=O)OCCCCOC(=O)CCN3CCN(C)CC3)ccc2c1 (configuration not stated)
